# Hits are enriched below; roughly 1.3% of the tested compounds scored in any of these assays.
# Rpn11 inh = Rpn11 (human) deubiquitinase inhibition. human 26S proteasome, Ub4-pepOG fluorescence polarization; 20S core pre-blocked with epoxomicin. inhibition, % at 20 µM. hit rate 0.59% among 360,000;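 active = inhibition at 20 µM, scaled to each plate's controls, above about 33%, limit read from the data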
# HNF4A DNA FP = change in binding of human HNF4 alpha to DNA. HNF4a-FITC DNA binding, fluorescence polarization, 1 h. AID 1224865. hit rate 0.3% among 360,000. P41235. activity change, % at 10 µM; in the data active = activity change above about 30%, passing the limit was not always enough
# CSN inh = blocks human CSN-mediated cullin deneddylation. Q92905. Purified CSN, SCF-Nedd8-OG deneddylation, fluorescence polarization. inhibition, % at 12.5 µM. hit rate 0.38% among 360,000. AID 651999;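 active = pattern-corrected inhibition above about 35%, with an unprinted fluorescence ratio check between 0.5 and 1.5, limit read from the data, passing the limit was not always enough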;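 also: 0% = enzyme with substrate and 100% = substrate without enzyme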
#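 assay system = purified human Csn5 enzyme expressed in HEK293T cells | amount = 0.24 nM enzyme | buffer or medium = Tris/NaCl/DTT buffer, pH 7.5 | reagent = 10 nM SCFSkp2-Nedd8OG | compound = one concentration, 12.5 µM, 0.25% DMSO | times = 90 min reaction at room temperature | signal = FP | read-out basis = % inhibition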
# aDG glyco up = alpha-DG glycosylation activation | Pro5-aDG cells, alpha-DG glycosylation AlphaScreen (IIH6); 0% Pro5, 100% B10-LARGE cell signal | activation, % at 10 µM | hit rate 0.22% among 360,000 | AID 624168;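 active = activation of at least 8% versus controls, or a plate z-score of at least 8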;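 also: Pro5 are CHO cells carrying HIG-tagged alpha-DG that lacks glycosylation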
# XiGFP reactiv = activators of X-chromosome reactivation in mouse fibroblasts. XiGFP mouse fibroblasts, % GFP-positive cells imaging, 3 d; cells co-treated with 5-aza-dC sensitizer; scaled so ellipticine positive control = 100%. activation, % at 7.58 µM. hit rate 0.055% among 360,000;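 active = mean normalized replicate activation at least 10% and every replicate at or above 10%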;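 also: 0% = median of on-plate neutral control wells and 100% = ellipticine 6 µM median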
#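 Material: XiGFP fibroblasts, SV40-immortalized; Buffer or medium: DMEM containing 5-aza-dC; Compound dosing: single point; Times: 3 days compound exposure.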
# TPT1 inh = C. albicans TPT1 enzyme inhibition | hit rate 0.81% among 300,000 | recombinant caTPT1, FP RNA substrate dephosphorylation | inhibition, % at 5 µM;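 active = inhibition above the mean of all tested compounds plus 3 SD, set per screening campaign, cut at about 24% in these data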;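 also: plate controls were DMSO alone for no effect and ferristatin control at 100 nM for full effect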
# TPT1 inh confirm = TPT1 (C. albicans) inhibition, confirmation; shares compounds with TPT1 inh; recombinant caTPT1, fluorescence polarization, RNase T1 coupled; inhibition, % at 5 µM; hit rate 74% among 2,400; AID 2149;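 active = inhibition above the primary screen limit, the mean inhibition of all tested compounds plus 3 SD, cut at about 25% in these data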
# RNase T1 counter = blocks Aspergillus oryzae RNase T1, a TPT1 counter-screen; shares compounds with TPT1 inh; RNase T1 cleavage, fluorescence polarization, 1536-well; inhibition, % at 5 µM; hit rate 83% among 2,400; AID 2153;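 active = inhibition above the solvent-only control well mean plus 3 SD, limit set per screening run, cut at about 23% in these data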;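 also: plate controls were DMSO wells with enzyme for no effect and wells without RNase T1 for full effect; inhibitors block cleavage so intact labeled substrate keeps polarization high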
# Rpn11 confirm = confirmation of human proteasome Rpn11 inhibitors. shares compounds with Rpn11 inh. purified human 26S proteasome, Ub4-pepOG fluorescence polarization; proteasome pretreated with epoxomicin. inhibition, % at 20 µM. hit rate 29% among 1,900. AID 602318
# MMP-2 counter-1 = counter-screen for RPN11 inhibitors: inhibition of human MMP-2. inhibition, % at 20 µM. shares compounds with Rpn11 inh. AID 602330. recombinant MMP-2, FRET peptide cleavage fluorescence. hit rate 4% among 1,900;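 also: human MMP-2 activated beforehand with APMA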
# Target sequence (P08253 whole entry, looked up): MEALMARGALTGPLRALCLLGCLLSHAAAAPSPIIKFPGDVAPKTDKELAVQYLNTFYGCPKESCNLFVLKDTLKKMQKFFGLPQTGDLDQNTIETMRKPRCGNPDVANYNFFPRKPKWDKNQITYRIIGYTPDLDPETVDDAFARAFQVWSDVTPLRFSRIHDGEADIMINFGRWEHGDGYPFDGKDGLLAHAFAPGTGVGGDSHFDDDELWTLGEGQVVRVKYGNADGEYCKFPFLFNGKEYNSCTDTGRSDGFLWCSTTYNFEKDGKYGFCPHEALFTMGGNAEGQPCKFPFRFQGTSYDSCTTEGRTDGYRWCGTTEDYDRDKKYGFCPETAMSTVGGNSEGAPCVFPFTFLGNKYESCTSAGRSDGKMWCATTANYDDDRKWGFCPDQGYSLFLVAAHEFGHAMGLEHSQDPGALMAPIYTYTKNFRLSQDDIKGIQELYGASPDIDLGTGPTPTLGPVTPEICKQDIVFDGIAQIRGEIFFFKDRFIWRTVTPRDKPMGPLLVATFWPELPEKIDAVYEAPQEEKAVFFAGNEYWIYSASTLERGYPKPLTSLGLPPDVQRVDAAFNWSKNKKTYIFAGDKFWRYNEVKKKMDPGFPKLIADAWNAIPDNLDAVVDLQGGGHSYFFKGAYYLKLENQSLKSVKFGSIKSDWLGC
# Thrombin FP = counter-screen for RPN11 inhibitors: inhibition of bovine thrombin; hit rate 13% among 1,900; bovine thrombin cleavage of Ub4-pepOG, fluorescence polarization; AID 602333; shares compounds with Rpn11 inh; inhibition, % at 20 µM;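 active = mean inhibition at least 40% at 20 µM, or signal 3 deviations below plate average, so some actives read negative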;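 also: plate controls were thrombin with DMSO for no effect and buffer wells lacking thrombin for full effect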
# CSN deneddyl val = Csn5 (human) deneddylation inhibition, single-concentration validation | AID 720654 | hit rate 62% among 540 | inhibition, % at 16.6 µM | Csn5 deneddylation of SCF-Nedd8OG, fluorescence polarization, 90 min | shares compounds with CSN inh; in the data active = inhibition above about 50%;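 also: 0% = DMSO with enzyme and 100% = no enzyme wells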
# MMP-2 counter-2 = blocks human MMP-2 in a CSN deneddylation counter-screen. inhibition, % at 16.6 µM. recombinant MMP-2, FRET substrate fluorescence, 60 min. hit rate 33% among 540. shares compounds with CSN inh. AID 720655;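 active = corrected plate-normalized z-score of 5 or more, or -5 or less, or inhibition of 15% or more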;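 also: plate controls were DMSO wells with enzyme for no effect and buffer wells lacking MMP-2 for full effect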
# Thrombin cntr = blocks bovine thrombin in a CSN deneddylation counter-screen; AID 720656; bovine thrombin cleavage of Ub4-pepOG, fluorescence polarization; shares compounds with CSN inh; hit rate 49% among 540; inhibition, % at 16.6 µM;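 active = inhibition at or above a set limit, with a fluorescence interference ratio between 0.5 and a set maximum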
# An asterisk follows results filed as active; . = no result given; + = active, no number. Rule as the data show it, unless noted: active = inhibition above about 40%; inactive = the rest.
SMILES,Rpn11 inh,HNF4A DNA FP,CSN inh,aDG glyco up,XiGFP reactiv,TPT1 inh,TPT1 inh confirm,RNase T1 counter,CSN deneddyl val,MMP-2 counter-2,Thrombin cntr,others
CCOC(=O)Cc1csc(NC(=O)c2sc3nc4ccc(C)cc4cc3c2N)n1,61*,38*,-1,0,.,26*,51*,62*,.,.,.,Rpn11 confirm=77*;MMP-2 counter-1=-42;Thrombin FP=41*
O=C1/C(=C\c2ccco2)CCC/C1=C\c1ccco1,.,62,39*,0,0,55*,65*,72*,66*,6,53*,
O=C(NCc1ccco1)c1cccc2c1C(=O)c1ccc(N3CCC(Cc4ccccc4)CC3)cc1S2(=O)=O,-53,-25,14,1,.,.,.,.,.,.,.,
CO[C@H]1CN(C)C(=O)c2cc(NC(=O)NC3CCCC3)ccc2OC[C@H](C)N(CC2CC2)C[C@H]1C,.,.,.,.,0,.,.,.,.,.,.,
O=C(C1=C(O)C(=O)N(c2ncccn2)C1c1ccc(Cl)c(Cl)c1)c1ccco1 (stereo unspecified),41*,14,48*,0,.,28*,30*,39*,.,.,.,Rpn11 confirm=23;MMP-2 counter-1=-5;Thrombin FP=20
CC1=NN(c2ccccc2)C(=O)/C1=C\C=C1/N(C)c2ccccc2C1(C)C,.,109*,80*,0,0,74*,74*,84*,65*,1,71*,
O=C(NN1C(=O)/C(=C/c2ccc(O)c(O)c2)SC1=S)c1ccccc1,.,33,50*,0,0,31*,44*,57*,63*,20*,33*,
CNC[C@H]1Oc2cc(C#Cc3ccccn3)ccc2S(=O)(=O)N([C@H](C)CO)C[C@H]1C,.,.,.,.,1,.,.,.,.,.,.,
CN(C)c1ccc(/C=C2\CCC/C(=C\c3ccccc3)C2=O)cc1,.,106,73*,0,0,104*,111*,109*,91*,-9,36*,
CCCCCC(O)CCCC(=O)O (stereo unspecified),3,1,-2,2,0,.,.,.,.,.,.,
COc1cc(N2CCCC2)c(OC)cc1/C=C(/C#N)c1ccc(Br)cc1,.,113,60*,-1,.,104*,130*,147*,90*,-7,22*,
Nc1nc(Nc2ccccc2)nc2ccccc12,-6,0,3,1,.,-7,.,.,.,.,.,
Cn1c(O)c(/C=N/NC(=O)c2cc3ccccc3cc2O)c2ccccc21,.,62,40*,0,0,122*,127*,125*,75*,1,45*,
O=C(c1ccccc1)C1Oc2ccccc2C2CC(c3cccs3)=NN12 (stereo unspecified),10,3,4,0,0,-3,.,.,.,.,.,
O=C1/C(=C\c2ccc(O)cc2)SC(=S)N1/N=C/c1ccc(O)cc1,.,106*,94*,0,0,65*,62*,68*,38,-23,86*,
C[C@H]1CN([C@@H](C)CO)C(=O)Cc2cc(NC(=O)Nc3ccc4c(c3)OCO4)ccc2O[C@@H]1CN(C)C,.,.,.,.,0,.,.,.,.,.,.,
COc1cc(/C=C2\SC(=S)N(C(Cc3ccccc3)C(=O)O)C2=O)ccc1O (stereo unspecified),103*,35*,36*,0,0,33*,37*,49*,56*,6,68*,Rpn11 confirm=62*;MMP-2 counter-1=-17;Thrombin FP=79*
O=C(CSc1nnc(SCc2cccc3ccccc23)s1)N/N=C/c1c[nH]c2ccccc12,3,1,-5,0,0,-3,.,.,.,.,.,
CC(=O)NN1C(=O)/C(=C\c2ccc(O)cc2)SC1=S,.,82*,96*,0,0,37*,41*,48*,39,-5,73*,
Cc1cccn2c(=O)c(/C=C3\SC(=S)NC3=O)c(NCCCN3CCOCC3)nc12,.,109*,85*,0,0,121*,122*,120*,81*,-18,47*,
Cc1noc(C)c1S(=O)(=O)N(C)C[C@@H]1OCCCC[C@H](C)Oc2ccc(NS(C)(=O)=O)cc2C(=O)N([C@H](C)CO)C[C@H]1C,.,.,.,.,0,.,.,.,.,.,.,
C[C@@H]1CN([C@H](C)CO)C(=O)Cc2cc(NC(=O)CCC(F)(F)F)ccc2O[C@H]1CN(C)CC1CCCCC1,.,.,.,.,0,.,.,.,.,.,.,
COc1ccc(-c2nn(-c3ccccc3)cc2C=O)cc1[N+](=O)[O-],24,1,1,0,0,0,.,.,.,.,.,
N#C/C(=C\c1ccc(N2CCOCC2)o1)C(=O)NCCc1ccccc1,.,188,98*,0,0,+,181*,171*,+,-19,-5,
COC(=O)[C@H](Cc1ccccc1)NC(=O)NCCc1ccc(F)cc1,-1,-4,0,0,0,-1,.,.,.,.,.,
SMILES,Rpn11 inh,HNF4A DNA FP,CSN inh,aDG glyco up,XiGFP reactiv,TPT1 inh,TPT1 inh confirm,RNase T1 counter,CSN deneddyl val,MMP-2 counter-2,Thrombin cntr,others
CO[C@@H]1CN(C)C(=O)c2ccc(NS(C)(=O)=O)cc2OC[C@@H](C)N(C(=O)NC(C)C)C[C@@H]1C,.,.,.,.,0,.,.,.,.,.,.,
C[C@H]1COCn2nncc2CC[C@@H](Cc2ccccc2)C(=O)N1,.,.,.,.,0,.,.,.,.,.,.,
CCN(CC)S(=O)(=O)c1cccc(C(=O)N/N=C(\C)c2ccc(O)cc2O)c1,.,27,37*,1,0,89*,140*,129*,92*,-27*,79*,
C[C@@H]1CN([C@H](C)CO)C(=O)c2ccccc2-c2ccccc2CO[C@@H]1CN(C)S(=O)(=O)c1ccccc1F,.,.,.,.,0,.,.,.,.,.,.,
CC[n+]1c(/C=C/N(C)c2ccccc2)oc2ccc(F)cc21,.,60*,37*,0,0,55*,72*,81*,122*,-4,47*,
CN(C)c1ccc(C(=O)/C=C/c2ccc(Br)cc2)cc1,13,15,1,0,0,4,.,.,.,.,.,
